Test results published in ChEMBL document CHEMBL1126126, “Development, synthesis, and biological evaluation of (-)-trans-(2S,5S)-2-[3-[(2-oxopropyl)sulfonyl]-4-n-propoxy-5-(3- hydroxypropoxy)-phenyl]-5-(3,4,5-trimethoxyphenyl)tetrahydrofuran, a potent orally active platelet-activating factor (PAF) antagonist and its water-soluble prodrug phosphate ester” (J Med Chem, 1992).
pIC50: −log10 of the molar value. ≈ marks a conversion by molar mass, not a printed value. Calls of active or inactive are those of the source. The rule behind the calls is not given here.

Key:
[1] = Water solubility at pH 7.4; format: physicochemical
In short: (§1)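 Compound combined with buffered solution at the stated pH, sonicated, shaken 1 h and filtered. Filtrate concentration measured by UV against standards of known concentration; reported in mg/mL.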

[2] = biological target: T1, C5a anaphylatoxin chemotactic receptor 1 (Homo sapiens) (UniProt P21730); experiment: (§2) Effect on uM; no effect
T1 sequence (whole entry): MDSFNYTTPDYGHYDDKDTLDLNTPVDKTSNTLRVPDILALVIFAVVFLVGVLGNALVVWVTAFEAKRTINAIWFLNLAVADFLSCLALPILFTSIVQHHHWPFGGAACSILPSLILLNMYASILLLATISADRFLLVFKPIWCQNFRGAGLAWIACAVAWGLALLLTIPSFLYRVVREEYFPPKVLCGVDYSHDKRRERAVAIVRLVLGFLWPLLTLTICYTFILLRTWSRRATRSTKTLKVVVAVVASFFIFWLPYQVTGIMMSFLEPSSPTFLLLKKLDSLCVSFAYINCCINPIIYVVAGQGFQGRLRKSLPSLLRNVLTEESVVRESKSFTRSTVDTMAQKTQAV

[3] = biological target: T2, Cysteinyl leukotriene receptor 1 (Cavia porcellus) (UniProt Q2NNR5); experiment: as §2
T2 sequence (whole entry): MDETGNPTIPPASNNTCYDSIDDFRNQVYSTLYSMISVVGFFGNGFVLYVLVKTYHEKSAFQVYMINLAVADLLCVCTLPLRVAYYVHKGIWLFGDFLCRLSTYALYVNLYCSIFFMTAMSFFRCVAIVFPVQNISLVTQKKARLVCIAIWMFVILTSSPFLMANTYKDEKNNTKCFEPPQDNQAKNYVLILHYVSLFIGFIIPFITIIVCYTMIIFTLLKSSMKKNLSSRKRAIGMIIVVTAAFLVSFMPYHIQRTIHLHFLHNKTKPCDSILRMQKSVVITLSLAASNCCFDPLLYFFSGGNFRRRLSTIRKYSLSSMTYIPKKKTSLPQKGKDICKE

[4] = biological target: Leukotriene B4 receptor 1 (Homo sapiens) (UniProt Q15722); experiment: as §2
Sequence of Leukotriene B4 receptor 1 (Homo sapiens) (Q15722 whole entry): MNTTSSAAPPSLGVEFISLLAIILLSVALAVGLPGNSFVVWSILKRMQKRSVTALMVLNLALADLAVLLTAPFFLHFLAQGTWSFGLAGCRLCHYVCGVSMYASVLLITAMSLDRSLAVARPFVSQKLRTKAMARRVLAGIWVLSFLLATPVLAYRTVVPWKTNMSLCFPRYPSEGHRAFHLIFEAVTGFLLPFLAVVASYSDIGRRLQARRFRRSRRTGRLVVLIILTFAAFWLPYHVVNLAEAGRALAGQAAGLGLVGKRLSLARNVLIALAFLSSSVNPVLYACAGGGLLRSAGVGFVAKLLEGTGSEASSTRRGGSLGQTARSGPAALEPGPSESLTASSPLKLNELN

[5] = Water solubility was determined; format: ADME; in short: as §1
[6] = biological target: Platelet-activating factor receptor (Homo sapiens, UniProt P25105); experiment: Inhibition of the binding of [3H]C18-Platelet activating factor to human platelet membrane preparation
Sequence of Platelet-activating factor receptor (P25105 whole entry): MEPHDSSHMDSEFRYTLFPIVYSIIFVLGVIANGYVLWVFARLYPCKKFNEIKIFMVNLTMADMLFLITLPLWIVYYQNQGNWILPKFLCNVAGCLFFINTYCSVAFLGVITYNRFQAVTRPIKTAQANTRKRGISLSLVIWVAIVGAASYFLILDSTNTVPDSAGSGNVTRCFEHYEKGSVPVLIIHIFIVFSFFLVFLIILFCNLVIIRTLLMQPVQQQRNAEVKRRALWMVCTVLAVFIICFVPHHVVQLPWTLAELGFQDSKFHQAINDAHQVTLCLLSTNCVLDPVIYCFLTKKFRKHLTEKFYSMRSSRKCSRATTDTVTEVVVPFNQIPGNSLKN

Homo sapiens [7] = species on record: Homo sapiens; experiment: Inhibitory activity against PAF-induced aggregation of human platelets suspended in plasma; format: functional
Rattus norvegicus [8] = experiment: In vivo inhibitory activity against PAF induced plasma level of N-acetyl-beta-D-glucosaminidase (NAGA) and hematocrit (plasma extravasation) in female rat after p.o. administration; format: functional; conditions: po
Rattus norvegicus [9] = experiment: In vivo inhibitory activity against PAF induced plasma level of N-acetyl-beta-D-glucosaminidase (NAGA) and hematocrit (plasma extravasation) in male rat after p.o. administration; format: functional; conditions: po
Cavia porcellus [10] = experiment: In vivo inhibitory activity against PAF induced bronchoconstriction in male guinea pigs; format: functional; conditions: read-out: ID50 (the source's name)
Rattus norvegicus [11] = experiment: In vivo inhibitory activity against PAF induced plasma level of N-acetyl-beta-D-glucosaminidase (NAGA) and hematocrit (plasma extravasation) in male rat after i.v. administration; format: functional; conditions: iv
[12] = tested on: Angiotensin II receptor (Oryctolagus cuniculus); experiment: Effect on uM; no effect
Homo sapiens [13] = species on record: Homo sapiens; experiment: Inhibitory activity against PAF-induced aggregation of human platelets suspended in buffer [washed platelets (WP)]; format: functional
[14] = Water solubility at pH 5; format: physicochemical; in short: as §1
Rattus norvegicus [15] = experiment: Effect against PAF induced plasma level of N-acetyl-beta-D-glucosaminidase (NAGA) and plasma extravasation in male rat at a dose of 1 mg/kg by single administration after 6 hour; format: functional
Cavia porcellus [16] = experiment: In vivo inhibitory activity against PAF induced bronchoconstriction in female guinea pigs; format: functional; conditions: read-out: ID50 (the source's name)
[17] = Water solubility at pH 6; format: physicochemical; in short: as §1

Compound	inhibition [2]	inhibition [3]	inhibition [4]	solubility [5] [µg/mL]	pIC50 [6]	pIC50 (Homo sapiens [7])	ED50 (Rattus norvegicus [8]) [mg/kg]	ED50 (Rattus norvegicus [9]) [mg/kg]	ED50 (Cavia porcellus [10]) [mg/kg]	ED50 (Rattus norvegicus [11]) [mg/kg]	solubility [14] [µg/mL]	solubility [17] [µg/mL]	other results
CCCOc1c(OCCCOP(=O)([O-])O)cc([C@@H]2CC[C@@H](c3cc(OC)c(OC)c(OC)c3)O2)cc1S(=O)(=O)CC(C)=O.[K+]	inactive	inactive	inactive	–	–	–	–	–	–	–	–	–	solubility [1]: > 30000 µg/mL
CCCOc1c(OCCCO)cc([C@@H]2CC[C@@H](c3cc(OC)c(OC)c(OC)c3)O2)cc1S(=O)(=O)CC(C)=O	inactive	inactive	inactive	100 (≈ 176 µM)	–	–	–	–	–	–	–	–	–
CCCOc1c(OC)cc([C@H]2CC[C@H](c3cc(OC)c(OC)c(OC)c3)O2)cc1S(C)(=O)=O (single isomer, unassigned)	–	–	–	–	8.05	–	–	–	–	–	–	–	–
CCCOc1c(OC)cc([C@@H]2CC[C@@H](c3cc(OC)c(OC)c(OC)c3)O2)cc1S(=O)(=O)CCO	–	–	–	2 (≈ 3.92 µM)	–	7.26	0.1	2.3	0.19	0.1	–	–	–
CCCOc1c(OCCCN2CCOCC2)cc([C@@H]2CC[C@@H](c3cc(OC)c(OC)c(OC)c3)O2)cc1S(=O)(=O)CC(C)=O	inactive	inactive	inactive	–	8.60	7.72	0.2	0.15	0.06	0.037	5400 (≈ 8490 µM)	900 (≈ 1420 µM)	inhibition [12]: inactive; pIC50 (Homo sapiens [13]): 9.00; inhibition in vivo at 1 mg/kg (Rattus norvegicus [15]): 60%; ED50 (Cavia porcellus [16]): 0.04 mg/kg
CCCOc1c(OCCCn2ccnc2)cc([C@@H]2CC[C@@H](c3cc(OC)c(OC)c(OC)c3)O2)cc1S(=O)(=O)CC(C)=O	inactive	inactive	inactive	–	–	–	–	–	–	–	5500 (≈ 8920 µM)	800 (≈ 1300 µM)	–
